Insulin prom act – TRM-6 insulin promoter activation. TRM-6 cells (human fetal islet line), insulin promoter eGFP reporter, imaging; plate-scaled: unstimulated 0, stimulated control 100. activation, % at 2 µM. hit rate 0.81% among 130,000. AID 1296;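 active = activation at 2 µM above a set limit, confirmed on inspection of the cell images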;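 also: share of cells whose green reporter signal exceeds an intensity cutoff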
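test system = TRM-6 insulin promoter–eGFP reporter cells | benchmarks = stimulated versus unstimulated wells as plate controls | read-out basis = percent cells above green-intensity threshold, converted to percent activation versus plate controls | detection = fixed-cell fluorescence microscopy, eGFP plus Hoechst | incubation = tamoxifen pre-incubation 15 h overnight, then compound exposure 48 h at 37 °C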
* marks the source's active call; other numbers are inactive results; [ ] = remark or other dose. Many of the other results were omitted from the sample, so hits are more common in it than they were.

SMILES	Insulin prom act
COC(=O)c1ccc(-c2ccco2)n1Cc1nc(-c2ccc(OC)c(OC)c2)oc1C	0
O=c1cc(CSc2nnc3ccccn23)c2c(ccc3ccccc32)o1	-7
CC1CC(C)CN(CCOc2ccccc2-c2ccccc2)C1 (stereo unspecified)	464*
COCCCn1c(CCC(=O)O)ccc1-c1cccs1	86*
Cc1cc(C)n(C2CC(=O)N(c3ccccc3)C2=O)n1 (stereo unspecified)	8
Cc1ccc[n+](/C(C(=S)NCc2ccco2)=C(/[O-])c2ccccc2Cl)c1	287
CCn1nnc(NC(=O)c2ccccc2Br)n1	-36
CCC(C)(C)n1nnnc1C(c1ccncc1)N1CCC(C)CC1 (stereo unspecified)	381
O=C(CC1SC(=Nc2ccccc2)N(CCCCO)C1=O)NCc1ccccc1 (stereo unspecified)	8
O=C1C(=O)N(CCN2CCOCC2)C(c2ccncc2)/C1=C(/O)c1ccc2c(c1)OCO2 (stereo unspecified)	4
COC(=O)C1=C(C)N(CCCC(=O)O)C(=O)NC1c1ccc(-c2ccccc2)cc1 (stereo unspecified)	0
C=CCc1c(C)[nH]c(=O)[nH]c1=O	-78
O=C(Nc1ccc2c(c1)OCO2)c1ccc(NC2CC2)c([N+](=O)[O-])c1	3
O=C(Nc1cc(C(F)(F)F)ccc1N1CCOCC1)c1c(F)c(F)c(F)c(F)c1F	333
CCCCN(C)C1=CC2=CC(=C(C#N)C#N)CCC2CC1 (stereo unspecified)	245*[fluoresces]
COC(=O)c1c(-c2cccnc2)csc1NC(=O)c1cc(C)on1	121
CN(C)S(=O)(=O)c1ccc(NC(=O)COC(=O)C2COc3ccccc3O2)cc1 (stereo unspecified)	-5
CCOc1cc(S(=O)(=O)n2nc(C)cc2C)ccc1F	-50
O=C1CC(=O)C(n2cncn2)C(c2cccc(Cl)c2)C1 (stereo unspecified)	5
O=C(CCCCCn1c(=S)[nH]c2cc3c(cc2c1=O)OCO3)N1CCN(C2CCCCC2)CC1	7
CCn1c(SCC(=O)NC2CCCc3ccccc32)nnc1-c1ccncc1 (stereo unspecified)	-7
CCOC(=O)C1(Cc2ccccc2)CCN(Cc2ccon2)CC1	7
CCOC(=O)CNC(=O)CSc1nnc(-c2ccccc2)n1Cc1ccco1	-6
O=C1CCc2nc3sc4c(c3c(=O)n2N1)CCCC4	412*
COc1ccc2nc(SCC(=O)NN)cc(C)c2c1	6
SMILES	Insulin prom act
Cc1ccc(S(=O)(=O)Nc2cccc(C(=O)Nc3cc(C)ccn3)c2)cc1	7
CC(C(=O)N1CCOCC1)N1C(=O)c2ccccc2C1=O (stereo unspecified)	282
Cc1cc2c3c(ccc(C)c3n1)N=CN2c1ccccc1	-81
COc1cccc(N2CCN(Cc3nc4ccccc4c(=O)[nH]3)CC2)c1	-79
C=CCN1C(=O)C2C(C(=O)NC3CCCCC3)C3C=CC2(O3)C1C(=O)NC1CCCC1 (stereo unspecified)	6
CN1C(=O)CC(C(=O)O)SC1=Nc1cccc(C(F)(F)F)c1 (stereo unspecified)	30
CCOC(=O)c1oc2ccccc2c1NC(=O)COC	123
O=C(CSc1nnnn1C1CCCC1)Nc1cccc(NC(=O)c2ccco2)c1	830*
Cc1cccc(-c2nnc(NC(=O)c3cccs3)s2)c1	2
Fc1ccc(CSc2nncn2NCc2ccccc2)cc1	428*
O=C(NCc1ccco1)c1cnn2c(C(F)F)cc(-c3ccccc3)nc12	-10
OC(C#CCN1CCOCC1)(c1ccccc1)C1CC1 (stereo unspecified)	-9
O=C(CC1NC(=O)NC1=O)Nc1cccc2ccccc12 (stereo unspecified)	569*
CCn1nc(C)c(/C=N/NC(=O)Cn2nccc2C)c1C	3
Cc1cnc(C)c(N(C)NC(=S)Nc2ccccc2)n1	485*
CCc1nc(NCc2ccco2)c2oc3ccccc3c2n1	-80
Cc1ccc(CSc2nnc(-c3ccncc3)o2)c(C)c1	4
Cc1nc2ccc(S(=O)(=O)NC(C(=O)NCc3cccs3)C(C)C)cc2s1 (stereo unspecified)	250*
Cc1ccc(C(=O)Nc2nc(=O)n(C(=O)c3ccccc3Cl)s2)cc1	84*
CCOC(=O)c1ccc(NC(=O)Cn2ncc(Cl)c(Cl)c2=O)cc1	170
N/C(CN1CCCC1=O)=N\OC(=O)c1ccc(Cl)cc1	0
Cc1cc(C(=O)N/N=C2\CC(=O)CC(C)(C)C2)n[nH]1	-7
O=C(NCc1ccco1)C1CC2CCC1C2 (stereo unspecified)	0
COc1ccc(Nc2nc(NC(C)(C)C)nc(N3CCCC3)n2)c(OC)c1	243
Cc1ccccc1N1C(=O)CN(Cc2sccc2C)C1=S	84*
SMILES	Insulin prom act
CCC1(CC)NC(=O)N(CC(=O)NCc2ccc3c(c2)OCO3)C1=O	10
CNc1nc(C)nc(-n2nc(C)cc2C)n1	660*
O=C(COC(=O)c1ccc(Br)o1)Nc1cccc(S(=O)(=O)N2CCCCCC2)c1	3
CCn1c(Cc2ccc(OC)cc2)nnc1SCC(=O)Nc1cccc(C(=O)OC)c1	443*
CS(=O)(=O)N(CC(N)=O)c1cccc(Br)c1	514*
O=S(=O)(NCc1cccnc1)c1ccc(Cl)c(Cl)c1	-9
COc1ccccc1CC(=O)Nc1cc(Cl)ccc1O	-5
CC(C)=C1C2C=CC1C(C(=O)Nc1cc(C)ccc1C)C2C(=O)O (stereo unspecified)	128
CCOC(=O)c1[nH]c(C)c(C(=O)Nc2cc(Cl)ccc2C)c1C	119
O=c1cc(NCCc2ccccc2)c2ccccc2o1	133
Cc1cc(C)cc(NC(=S)N2CCC(N(C)CC3CCCO3)CC2)c1 (stereo unspecified)	0
CC1=NN(c2ccccc2)C(=O)C1C(=O)C(=O)Nc1ccc(F)cc1 (stereo unspecified)	-9
Cc1ccc(S(=O)(=O)N2CCN(C(=O)c3ccccc3)C2)cc1[N+](=O)[O-]	0
CCN(Cc1ccccc1)C(=O)C1CCN(CC2CC=CCC2)CC1 (stereo unspecified)	8
CCCNC(=O)CC1Sc2ccccc2NC1=O (stereo unspecified)	111
O=C(CSc1nnc2ccccn12)NCc1cccs1	3
Cc1ccccc1CS(=O)(=O)c1nnc([C@H](Cc2ccccc2)NC(=O)OC(C)(C)C)o1	-78
O=[N+]([O-])c1ccc(OCc2cnc(Cl)s2)cc1	240*
CCOc1ccccc1C(=O)NC(C(=O)NCc1ccc(F)cc1)C(C)C (stereo unspecified)	8
CCOC(=O)N1CCN(Cc2nc(N)nc(Nc3ccc(Cl)cc3)n2)CC1	118
CC(C)(C)NC(=O)C(c1cccs1)N(Cc1cccs1)C(=O)c1ccc(CN2CCOCC2)o1 (stereo unspecified)	136
C=CCN1C(=NC(=O)CCCC(=O)O)SC2CS(=O)(=O)CC21 (stereo unspecified)	-71
CC(C)CCNC(=O)[C@@H](NC(=O)c1c(F)cccc1F)C(C)C	94*
CC/C(=N\NC(=O)c1ccoc1C)c1ccc(C)o1	0
CCC(C)(C)NC(=O)C(c1cccn1C)N(C(=O)Cn1nnc2ccccc21)c1ccc(OC)cc1 (stereo unspecified)	150*
COc1cc(NC(=O)Cc2c(C(=O)O)[nH]c3ccccc23)cc(OC)c1OC	-5
Cc1cc(C)nc(N/N=C/c2ccc3c(c2)OCCO3)n1	7
COc1ccc(Nc2nc(-c3cccs3)cs2)c(OC)c1	592*
